ChEMBL document CHEMBL1770107, “Design and synthesis of antifungal benzoheterocyclic derivatives by scaffold hopping” (2011)
≈ marks a conversion by molar mass, not a printed value.

Experiments:
Type in all cases: functional
Candida albicans [1] = experiment: Antimicrobial activity against fluconazole resistant Candida albicans clinical isolate after 24 hrs by NCCLS method
Summary of the method: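 Broth serial dilution in RPMI 1640 buffered with 0.165 M MOPS; clinical isolate. MIC80 is the lowest concentration giving 80% or greater turbidity reduction relative to the drug-free growth control, read at 24 h for Candida. Fluconazole is the reference drug.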

Candida albicans [2] = experiment: Antimicrobial activity against Candida albicans after 24 hrs by NCCLS method
Summary of the method: (§1)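 Broth serial-dilution MIC in 96-well plates, RPMI 1640 buffered with 0.165 M MOPS. Strains from ATCC or clinical isolates; fluconazole reference. MIC = lowest concentration giving ≥80% growth inhibition (turbidity) versus drug-free control. Read at 24 h for Candida spp., 72 h for C. neoformans, 7 days for filamentous fungi.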

Candida tropicalis = experiment: Antimicrobial activity against Candida tropicalis after 24 hrs by NCCLS method; summary of the method: as §1
Aspergillus fumigatus = experiment: Antimicrobial activity against Aspergillus fumigatus after 7 days by NCCLS method; conditions: 168 h; summary of the method: as §1
Cryptococcus neoformans = experiment: Antimicrobial activity against Cryptococcus neoformans after 72 hrs by NCCLS method; summary of the method: as §1
Trichophyton rubrum = experiment: Antimicrobial activity against Trichophyton rubrum after 7 days by NCCLS method; conditions: 168 h; summary of the method: as §1
Nannizzia gypsea = experiment: Antimicrobial activity against Microsporum gypseum after 7 days by NCCLS method; conditions: 168 h; summary of the method: as §1
Pichia kudriavzevii = experiment: Antimicrobial activity against Candida krusei after 24 hrs by NCCLS method; summary of the method: as §1
Candida parapsilosis = experiment: Antimicrobial activity against Candida parapsilosis after 24 hrs by NCCLS method; conditions: Lodderomyces parapsilosis; summary of the method: as §1

SMILES | MIC80 (Candida albicans [1]) [µg/mL] | MIC80 (Candida albicans [2]) [µg/mL] | MIC80 (Candida tropicalis) [µg/mL] | MIC80 (Aspergillus fumigatus) [µg/mL] | MIC80 (Cryptococcus neoformans) [µg/mL] | MIC80 (Trichophyton rubrum) [µg/mL] | MIC80 (Nannizzia gypsea) [µg/mL] | MIC80 (Pichia kudriavzevii) [µg/mL] | MIC80 (Candida parapsilosis) [µg/mL]
CCCCCCNCc1nc2ccccc2[nH]1 | > 64 | 1 (≈ 4.32 µM) | > 64 | > 64 | > 64 | 64 (≈ 277 µM) | > 64 | – | –
CCCCCCCNCc1nc2ccccc2[nH]1 | 32 (≈ 130 µM) | > 64 | > 64 | > 64 | 64 (≈ 261 µM) | 64 (≈ 261 µM) | > 64 | – | –
CCCCCCCCNCc1nc2ccccc2[nH]1 | 16 (≈ 61.7 µM) | > 64 | 16 (≈ 61.7 µM) | 32 (≈ 123 µM) | 16 (≈ 61.7 µM) | 16 (≈ 61.7 µM) | 16 (≈ 61.7 µM) | – | –
CCCCCCNCc1nc2ccccc2o1 | > 64 | 64 (≈ 275 µM) | 64 (≈ 275 µM) | > 64 | 64 (≈ 275 µM) | 16 (≈ 68.9 µM) | 16 (≈ 68.9 µM) | – | –
CCCCCCCNCc1nc2ccccc2o1 | 64 (≈ 260 µM) | 64 (≈ 260 µM) | 64 (≈ 260 µM) | 64 (≈ 260 µM) | 16 (≈ 64.9 µM) | 16 (≈ 64.9 µM) | 16 (≈ 64.9 µM) | – | –
CCCCCCCCNCc1nc2ccccc2o1 | 64 (≈ 246 µM) | 64 (≈ 246 µM) | 16 (≈ 61.4 µM) | 32 (≈ 123 µM) | 1 (≈ 3.84 µM) | 4 (≈ 15.4 µM) | 8 (≈ 30.7 µM) | – | –
CCCCCCNCc1nc2ccccc2s1 | 64 (≈ 258 µM) | 64 (≈ 258 µM) | 64 (≈ 258 µM) | > 64 | 64 (≈ 258 µM) | 64 (≈ 258 µM) | 64 (≈ 258 µM) | – | –
CCCCCCCNCc1nc2ccccc2s1 | 32 (≈ 122 µM) | 64 (≈ 244 µM) | 64 (≈ 244 µM) | > 64 | 64 (≈ 244 µM) | 16 (≈ 61 µM) | 16 (≈ 61 µM) | – | –
CCCCCCCCNCc1nc2ccccc2s1 | > 64 | 64 (≈ 232 µM) | 64 (≈ 232 µM) | > 64 | 16 (≈ 57.9 µM) | 16 (≈ 57.9 µM) | 64 (≈ 232 µM) | – | –
CCCCCCn1cnc2ccc(C)cc2c1=O | – | > 64 | > 64 | > 64 | > 64 | – | – | > 64 | > 64
CCCCCCCn1cnc2ccc(C)cc2c1=O | – | > 64 | > 64 | 64 (≈ 248 µM) | > 64 | – | – | > 64 | > 64
CCCCCCCCn1cnc2ccc(C)cc2c1=O | – | > 64 | > 64 | > 64 | > 64 | – | – | > 64 | > 64
CCCCCCN1CCc2c(c3cc(F)ccc3n2C)C1 | – | > 64 | > 64 | > 64 | > 64 | – | – | > 64 | > 64
CCCCCCCN1CCc2c(c3cc(F)ccc3n2C)C1 | – | 64 (≈ 212 µM) | > 64 | 64 (≈ 212 µM) | > 64 | – | – | > 64 | 64 (≈ 212 µM)
CCCCCCCCN1CCc2c(c3cc(F)ccc3n2C)C1 | – | 64 (≈ 202 µM) | > 64 | > 64 | > 64 | – | – | > 64 | 64 (≈ 202 µM)
CCCCCCN1CCc2c(c3cc(Cl)ccc3n2C)C1 | – | > 64 | > 64 | 64 (≈ 210 µM) | > 64 | – | – | 64 (≈ 210 µM) | > 64
CCCCCCCN1CCc2c(c3cc(Cl)ccc3n2C)C1 | – | > 64 | > 64 | > 64 | > 64 | – | – | > 64 | > 64
CCCCCCCCN1CCc2c(c3cc(Cl)ccc3n2C)C1 | – | > 64 | > 64 | > 64 | > 64 | – | – | 64 (≈ 192 µM) | 64 (≈ 192 µM)
CCCCCCN1CCc2c(c3cc(Br)ccc3n2C)C1 | – | > 64 | > 64 | 64 (≈ 183 µM) | > 64 | – | – | > 64 | > 64
CCCCCCCN1CCc2c(c3cc(Br)ccc3n2C)C1 | – | > 64 | > 64 | > 64 | 64 (≈ 176 µM) | – | – | > 64 | 64 (≈ 176 µM)
CCCCCCCCN1CCc2c(c3cc(Br)ccc3n2C)C1 | – | 64 (≈ 170 µM) | > 64 | > 64 | 64 (≈ 170 µM) | – | – | > 64 | 16 (≈ 42.4 µM)
CCCCCCN1CCc2c(c3cc(I)ccc3n2C)C1 | – | > 64 | > 64 | > 64 | > 64 | – | – | > 64 | 64 (≈ 161 µM)
CCCCCCCN1CCc2c(c3cc(I)ccc3n2C)C1 | – | > 64 | > 64 | > 64 | > 64 | – | – | > 64 | 64 (≈ 156 µM)
CCCCCCCCN1CCc2c(c3cc(I)ccc3n2C)C1 | – | 64 (≈ 151 µM) | > 64 | > 64 | > 64 | – | – | 64 (≈ 151 µM) | 16 (≈ 37.7 µM)
CCCCCCN1CCc2c(c3cc(C)ccc3n2C)C1 | – | 64 (≈ 225 µM) | 64 (≈ 225 µM) | 64 (≈ 225 µM) | 64 (≈ 225 µM) | – | – | 16 (≈ 56.2 µM) | 64 (≈ 225 µM)
CCCCCCCN1CCc2c(c3cc(C)ccc3n2C)C1 | – | 16 (≈ 53.6 µM) | 64 (≈ 214 µM) | 16 (≈ 53.6 µM) | > 64 | – | – | 64 (≈ 214 µM) | 16 (≈ 53.6 µM)
CCCCCCCCN1CCc2c(c3cc(C)ccc3n2C)C1 | – | 16 (≈ 51.2 µM) | 64 (≈ 205 µM) | 16 (≈ 51.2 µM) | > 64 | – | – | 64 (≈ 205 µM) | 16 (≈ 51.2 µM)
OC(Cn1cncn1)(Cn1cncn1)c1ccc(F)cc1F [FLUCONAZOLE] | – | 1 (≈ 3.27 µM) | 1 (≈ 3.27 µM) | > 64 | 1 (≈ 3.27 µM) | 4 (≈ 13.1 µM) | 16 (≈ 52.2 µM) | 0.5 (≈ 1.63 µM) | 1 (≈ 3.27 µM)
